Here are results for 16 molecules from ChEMBL document CHEMBL3596133, “Discovery and structural analyses of S-adenosyl-L-homocysteine hydrolase inhibitors based on non-adenosine analogs” (Bioorg Med Chem, 2015).

Molecules are shown by their SMILES. Active and inactive are the calls of the source. No cut-off for these calls is given here.

For one experiment, the target named is Adenosylhomocysteinase (Homo sapiens, UniProt P23526). As to the kind of experiment: Inhibition of recombinant human S-adenosyl-L-homocysteine hydrolase assessed as hydrolysis of AdoHcy after 8 mins by HPLC analysis. The essentials:
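Human recombinant enzyme (50 ng) added after test compound to 10 μM AdoHcy plus adenosine deaminase (4 units) in 50 mM phosphate buffer pH 7.2 with 1 mM EDTA. Incubated at 37 °C for 8 min, then stopped with 1 mol/L perchloric acid and centrifuged at 4 °C. Read-out is AdoHcy hydrolysis activity. IC50 given as mean ± standard error of triplicate determinations.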
In the case of `CN(C(=O)CN(CC(=O)NC1CCN(C(=O)OC(C)(C)C)C1)c1cc(Cl)ccc1Oc1ccc(Cl)cc1)C1Cc2ccccc2C1` (stereo unspecified), the IC50 (as a rule, the concentration needed to halve the response being measured) is 1500 nM.
For the molecule `CN(C(=O)CN(CC(=O)NCC1CCCCN1C(=O)OC(C)(C)C)c1cc(Cl)ccc1Oc1ccc(Cl)cc1)C1Cc2ccccc2C1` (stereo unspecified), the IC50 was found to be 150 nM.
Same read-out and setting: the same measure for `CN(CCNC(=O)CN(CC(=O)N(C)C1Cc2ccccc2C1)c1cc(Cl)ccc1Oc1ccc(Cl)cc1)C(=O)OC(C)(C)C`: 70 nM; for `CN(C(=O)CN(CC(=O)NC1CCCN(C(=O)OC(C)(C)C)C1)c1cc(Cl)ccc1Oc1ccc(Cl)cc1)C1Cc2ccccc2C1` (stereo unspecified): 1200 nM; for `CN(C(=O)CN(CC(=O)NC[C@@H]1CCCN1C(=O)OC(C)(C)C)c1cc(Cl)ccc1Oc1ccc(Cl)cc1)C1Cc2ccccc2C1`: 110 nM.
As for `CN(C(=O)CN(CC(=O)NC1CCCNC1)c1cc(Cl)ccc1Oc1ccc(Cl)cc1)C1Cc2ccccc2C1` (stereo unspecified), the inhibition result is “Active”.
In the case of `CN(C(=O)CN(CC(=O)NC[C@H]1CCCN1C(=O)OC(C)(C)C)c1cc(Cl)ccc1Oc1ccc(Cl)cc1)C1Cc2ccccc2C1`, the IC50 stood at 600 nM.
Regarding `CCNCCNC(=O)CN(CC(=O)N(C)N1Cc2ccccc2C1)c1cc(Cl)ccc1Oc1ccc(Cl)cc1`, the IC50 worked out at 8.5 nM.
Take `O=C(CN(CC(=O)N1CCCc2ccccc21)c1cc(Cl)ccc1Oc1ccc(Cl)cc1)NCCN1CCCC1`: the IC50 amounted to 2300 nM.
For the molecule `CCN(C(=O)CN(CC(=O)NCCN1CCCC1)c1cc(Cl)ccc1Oc1ccc(Cl)cc1)C1Cc2ccccc2C1`, the IC50 came out at 640 nM.
The same measure, in the same setting: the same measure for `CCN(CCNC(=O)CN(CC(=O)N(C)C1Cc2ccccc2C1)c1cc(Cl)ccc1Oc1ccc(Cl)cc1)C(=O)OC(C)(C)C`: 60 nM.
As for `CN(C(=O)CN(CC(=O)NC1CCNC1)c1cc(Cl)ccc1Oc1ccc(Cl)cc1)C1Cc2ccccc2C1` (stereo unspecified), the inhibition entry is “Active”.
Regarding `CN(CCN1CCCC1)C(=O)CN(CC(=O)N(C)C1Cc2ccccc2C1)c1cc(Cl)ccc1Oc1ccc(Cl)cc1`, the IC50 was above 100000 nM.
Consider `CC(C)N(CCNC(=O)CN(CC(=O)N(C)C1Cc2ccccc2C1)c1cc(Cl)ccc1Oc1ccc(Cl)cc1)C(=O)OC(C)(C)C`, for which the IC50 is 49 nM.
On the same count and under the same terms, next, `CN(C(=O)CN(CC(=O)NCCN1CCCC1)c1cc(Cl)ccc1Oc1ccc(Cl)cc1)C1CCNCC1`: above 100000 nM.

A further experiment addresses T1, Adenosylhomocysteinase (Rattus norvegicus, UniProt P10760).
T1 sequence (P10760 whole entry): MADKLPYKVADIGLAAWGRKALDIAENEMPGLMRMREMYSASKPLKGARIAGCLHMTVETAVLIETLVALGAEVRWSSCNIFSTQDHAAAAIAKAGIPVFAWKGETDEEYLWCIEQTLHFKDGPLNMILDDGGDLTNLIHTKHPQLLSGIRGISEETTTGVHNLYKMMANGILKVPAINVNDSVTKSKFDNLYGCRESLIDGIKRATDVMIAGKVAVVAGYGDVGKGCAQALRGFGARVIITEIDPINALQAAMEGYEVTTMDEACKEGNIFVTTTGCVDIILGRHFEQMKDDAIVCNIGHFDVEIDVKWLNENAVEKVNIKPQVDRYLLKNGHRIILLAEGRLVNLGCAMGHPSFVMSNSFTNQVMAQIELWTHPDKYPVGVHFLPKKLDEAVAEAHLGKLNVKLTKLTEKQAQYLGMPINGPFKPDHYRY
The experiment in a line: Reversible inhibition of rat liver S-adenosyl-L-homocysteine hydrolase. It is filed as tissue-based.
As to `Nc1ncnc2c1ncn2CC(O)CO` (stereo unspecified), the Ki – broadly, the dissociation constant of the complex between target and ligand, obtained from inhibition or displacement – was determined as 1000 nM.
